Source: ChEMBL document CHEMBL1833876 (J Med Chem, 2011)
Calls of active or inactive are those of the source. No cut-off for these calls is given here.

Experiments:
R2 [1] = experiment: Decrease in intracellular ATP concentration in chinese hamster R2 cells expressing human PCFT at 1 uM after 24 hrs by HPLC relative to control at pH 6.8; type: functional, Cricetulus griseus; design: scale not given: the % may be the effect or the level left
How it was run: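 R2/hPCFT4 CHO cells seeded in folate-free RPMI 1640 with 10% dialysed FBS and 25 nM leucovorin (pH 7.2). After 24 h, switched to the same medium buffered to pH 6.8 with 25 mM PIPES/25 mM HEPES. Drug at 1 µM, or vehicle (0.5% DMSO or H2O), for 24 h. Nucleotides extracted; ATP quantified by HPLC against vehicle control.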

R2 [2] = experiment: Inhibition of GARFTase in chinese hamster R2 cells expressing human PCFT assessed as incorporation of [14C]glycine into [14C]formyl GAR in the presence of 4 uM azaserine; type: cell-based; conditions: Cricetulus griseus
[3] = Antiproliferative activity against chinese hamster RT16 cells expressing human FRalpha assessed as reduction of viable cells after 96 hrs in the presence of 200 nM folic acid; type: functional, cell-based; conditions: Cricetulus griseus, RT16, 96 h
How it was run: (§1)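 Same 96 h CellTiter-blue proliferation set-up in folate-free RPMI/10% dFBS with 2 nM leucovorin. Run in parallel incubations that included 200 nM folic acid alongside the antifolate, to establish FR-dependent uptake.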

[4] = biological target: T1, Reduced folate transporter (Homo sapiens) (UniProt P41440); experiment: Inhibition of human RFC-mediated [3H]MTX uptake in chinese hamster PC43-10 cells at 10 uM after 2 mins relative to control; type: cell-based
T1 sequence (whole entry): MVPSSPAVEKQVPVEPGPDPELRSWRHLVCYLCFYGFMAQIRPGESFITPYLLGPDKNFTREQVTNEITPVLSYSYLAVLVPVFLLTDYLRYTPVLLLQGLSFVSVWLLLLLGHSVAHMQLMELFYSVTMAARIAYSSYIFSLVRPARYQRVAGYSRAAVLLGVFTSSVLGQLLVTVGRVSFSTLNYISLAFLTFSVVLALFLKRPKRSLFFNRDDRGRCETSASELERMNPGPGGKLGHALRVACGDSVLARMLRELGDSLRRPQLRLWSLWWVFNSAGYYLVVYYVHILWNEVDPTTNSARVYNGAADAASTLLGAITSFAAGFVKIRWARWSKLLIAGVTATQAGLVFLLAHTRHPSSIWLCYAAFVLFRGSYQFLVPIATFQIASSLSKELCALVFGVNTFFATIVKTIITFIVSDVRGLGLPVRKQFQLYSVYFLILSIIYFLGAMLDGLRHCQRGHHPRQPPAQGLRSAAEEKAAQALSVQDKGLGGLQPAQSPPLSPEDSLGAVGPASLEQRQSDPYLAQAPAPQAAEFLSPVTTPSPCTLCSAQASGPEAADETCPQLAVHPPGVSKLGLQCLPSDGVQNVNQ
How it was run: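 PC43-10 (hRFC) cells were suspended in Hank's balanced salts. […] Results were expressed per mg protein, and percent inhibition was taken versus control uptake.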

R2 [5] = experiment: Antiproliferative activity against chinese hamster R2 cells expressing human PCFT assessed as reduction of viable cells after 96 hrs; type: functional, cell-based; conditions: Cricetulus griseus, R2, 96 h
[6] = Antiproliferative activity against chinese hamster R2(VC) cells assessed as reduction of viable cells after 96 hrs; conditions: Cricetulus griseus
[7] = biological target: Folate receptor alpha (Homo sapiens) (UniProt P15328); experiment: Displacement of [3H]-folic acid from human FRaplha expressed in chinese hamster RT16 cells after 15 mins; type: cell-based
Sequence of Folate receptor alpha (Homo sapiens) (P15328 25-234 limits assumed): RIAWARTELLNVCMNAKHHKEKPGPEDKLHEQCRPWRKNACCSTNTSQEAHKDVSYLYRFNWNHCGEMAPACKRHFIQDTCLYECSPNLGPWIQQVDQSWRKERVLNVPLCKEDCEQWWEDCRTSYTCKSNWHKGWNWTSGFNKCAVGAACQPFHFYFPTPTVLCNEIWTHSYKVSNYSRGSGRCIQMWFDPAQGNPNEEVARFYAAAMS

[8] = Antiproliferative activity against chinese hamster PC43-10 expressing human RFC assessed as reduction of viable cells after 96 hrs; type: functional; conditions: Cricetulus griseus, PC43-10, 96 h
IGROV-1 [9] = experiment: Antiproliferative activity against human IGROV1 cells expressing human RFC, FRalpha and PCFT assessed as reduction of viable cells after 96 hrs in the presence of 200 nM folic acid; type: functional, cell-based; conditions: IGROV-1, 96 h; how it was run: as §1
[10] = biological target: Folate receptor beta (Homo sapiens) (UniProt P14207); experiment: Displacement of [3H]-folic acid from human FRbeta expressed in chinese hamster D4 cells after 15 mins; type: cell-based
Sequence of Folate receptor beta (Homo sapiens) (P14207 17-230 limits assumed): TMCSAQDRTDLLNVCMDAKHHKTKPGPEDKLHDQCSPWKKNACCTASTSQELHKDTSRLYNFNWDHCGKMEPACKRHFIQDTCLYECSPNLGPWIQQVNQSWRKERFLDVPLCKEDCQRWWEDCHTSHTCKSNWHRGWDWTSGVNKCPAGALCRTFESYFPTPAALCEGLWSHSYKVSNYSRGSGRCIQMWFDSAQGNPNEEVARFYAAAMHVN

[11] = Antiproliferative activity against chinese hamster D4 cells expressing human FRbeta assessed as reduction of viable cells after 96 hrs in the presence of 200 nM folic acid; type: functional, cell-based; conditions: Cricetulus griseus, D4, 96 h; how it was run: as §1
KB [12] = experiment: Antiproliferative activity against human KB cells expressing human RFC, FRalpha and PCFT assessed as reduction of viable cells after 96 hrs; type: functional, cell-based
R2 [13] = experiment: Antiproliferative activity against chinese hamster R2 cells assessed as reduction of viable cells after 96 hrs; conditions: Cricetulus griseus, R2, 96 h
[14] = Antiproliferative activity against chinese hamster RT16 cells expressing human FRalpha assessed as reduction of viable cells after 96 hrs; type: functional, cell-based; conditions: Cricetulus griseus, RT16, 96 h
[15] = Antiproliferative activity against chinese hamster D4 cells expressing human FRbeta assessed as reduction of viable cells after 96 hrs; type: functional, cell-based; conditions: Cricetulus griseus, D4, 96 h
IGROV-1 [16] = experiment: Antiproliferative activity against human IGROV1 cells expressing human RFC, FRalpha and PCFT assessed as reduction of viable cells after 96 hrs; type: functional, cell-based; conditions: IGROV-1, 96 h
KB [17] = experiment: Antiproliferative activity against human KB cells expressing human RFC, FRalpha and PCFT assessed as reduction of viable cells after 96 hrs in the presence of 200 nM folic acid; type: functional, cell-based; how it was run: as §1
IGROV-1 [18] = experiment: Antitumor activity against human IGROV1 cells expressing human RFC, FRalpha and PCFT xenografted in SCID mouse assessed as log cell kill at 180 mg/kg, iv administered on days 3, 7, 11, 15, and 19 postimplantation; type: functional
How it was run: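 Female ICR SCID mice, 10 weeks old, on a folate-deficient diet from 24 days before implant. Bilateral subcutaneous IGROV1 tumour fragments (30–60 mg, by trocar); mice pooled, then randomised. IV dosing on days 3, 7, 11, 15 and 19. Mice weighed daily; tumours measured by caliper 2–3 times weekly; mice sacrificed at 1500 mg tumour burden. Weight-loss nadir and recovery recorded.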

[19] = biological target: T2, Proton-coupled folate transporter (Homo sapiens) (UniProt Q96NT5); experiment: Inhibition of human PCFT-mediated [3H]MTX uptake ectopically expressed in chinese hamster R2 cells at 10 uM at pH 5.5 to 7.2; type: cell-based
T2 sequence (whole entry): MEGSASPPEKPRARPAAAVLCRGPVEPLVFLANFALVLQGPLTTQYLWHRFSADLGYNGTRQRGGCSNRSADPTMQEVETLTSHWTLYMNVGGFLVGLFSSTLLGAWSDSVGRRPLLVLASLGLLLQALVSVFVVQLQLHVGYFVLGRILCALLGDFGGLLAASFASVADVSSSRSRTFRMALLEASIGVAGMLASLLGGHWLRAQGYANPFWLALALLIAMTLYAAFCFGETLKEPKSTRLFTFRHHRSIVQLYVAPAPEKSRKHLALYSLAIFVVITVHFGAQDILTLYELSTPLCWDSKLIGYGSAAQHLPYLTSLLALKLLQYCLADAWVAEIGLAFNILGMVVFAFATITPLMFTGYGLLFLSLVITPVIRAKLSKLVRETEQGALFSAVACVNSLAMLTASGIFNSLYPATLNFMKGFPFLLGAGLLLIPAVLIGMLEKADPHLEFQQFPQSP

[20] = biological target: T2, Proton-coupled folate transporter (Homo sapiens); experiment: Inhibition of human PCFT-mediated [3H]MTX uptake expressed in chinese hamster R2 cells at pH 6.8 […] relative to PMX; type: cell-based; conditions: concentration not given here
[21] = biological target: T2, Proton-coupled folate transporter (Homo sapiens); experiment: Induction of current in human PCFT expressed in xenopus oocyte at 5 uM at holding potential -90 mV by voltage clamp assay
[22] = biological target: T2, Proton-coupled folate transporter (Homo sapiens); experiment: Inhibition of human PCFT-mediated [3H]MTX uptake expressed in chinese hamster R2 cells at pH 5.5 by dixon plot analysis relative to PMX; type: cell-based; conditions: concentration not given here
R2 [23] = experiment: Antiproliferative activity against chinese hamster R2 cells expressing human PCFT assessed as growth inhibition in the presence of 60 uM adenosine and 10 uM thymidine; type: functional, cell-based; conditions: Cricetulus griseus
How it was run: (§2)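 R2/hPCFT4 cells were grown in folate-free RPMI with 25 nM leucovorin and 10% dFBS and exposed to antifolate for up to 96 h. Rescue co-incubations used thymidine (10 µM), adenosine (60 µM) and AICA (320 µM), alone or combined. Viability was read by CellTiter-blue.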

R2 [24] = experiment: Antiproliferative activity against chinese hamster R2 cells expressing human PCFT assessed as growth inhibition at <50 nM in the presence of 10 uM thymidine; type: functional, cell-based; conditions: Cricetulus griseus; how it was run: as §2
R2 [25] = experiment: Antiproliferative activity against chinese hamster R2 cells expressing human PCFT assessed as growth inhibition in the presence of 10 uM thymidine and 320 uM AICA; type: functional, cell-based; conditions: Cricetulus griseus; how it was run: as §2
R2 [26] = experiment: Antiproliferative activity against chinese hamster R2 cells expressing human PCFT assessed as growth inhibition in the presence of 60 uM adenosine; type: functional, cell-based; conditions: Cricetulus griseus; how it was run: as §2

| SMILES | inhibition [4] | IC50 (KB [17]) [µM] | Activity (R2 [1]) [%] | IC50 [3] [µM] | IC50 (R2 [5]) [µM] | IC50 [6] [µM] | IC50 [8] [µM] | IC50 (IGROV-1 [9]) [µM] | IC50 (R2 [13]) [µM] | further results |
| --- | --- | --- | --- | --- | --- | --- | --- | --- | --- | --- |
| Nc1nc2c(c(=O)[nH]1)C[C@@H](CCc1ccc(C(=O)N[C@@H](CCC(=O)O)C(=O)O)cc1)CN2 [LOMETREXOL] | Active |  | 76 | > 0.188 | 0.038 | > 1 |  |  |  | inhibition (R2 [2]): Active |
| Nc1nc(=O)c2c([nH]1)NCC(CNc1ccc(C(=O)N[C@@H](CCC(=O)O)C(=O)O)cc1)N2C=O (mixture of isomers) | Active |  |  |  |  |  |  |  |  |  |
| CN(Cc1cnc2nc(N)nc(N)c2n1)c1ccc(C(=O)N[C@@H](CCC(=O)O)C(=O)O)cc1 [METHOTREXATE] |  |  |  |  |  | > 1 |  |  |  |  |
| Nc1nc2[nH]c(CCCCc3ccc(C(=O)N[C@@H](CCC(=O)O)C(=O)O)s3)cc2c(=O)[nH]1 | Active | > 1 | 90 | > 1 |  | > 1 | > 1 | > 1 | > 1 | LCK (IGROV-1 [18]): 2.3; IC50 [11]: > 1 µM; inhibition [19]: Active; inhibition [20]: 18%; Activity [21]: Active; inhibition [22]: 35% |
| Nc1nc(N)c2nc(CNc3ccc(C(=O)N[C@@H](CCCNC(=O)c4ccccc4C(=O)O)C(=O)O)cc3)cnc2n1 [TALOTREXIN] | Active |  |  |  | > 1 | > 1 |  |  | > 1 | inhibition [19]: inactive |

Further lines, with some results ahead:

| inhibition [4] | IC50 (KB [17]) [µM] | SMILES | Activity (R2 [1]) [%] | IC50 [3] [µM] | IC50 (R2 [5]) [µM] | IC50 [6] [µM] | IC50 [8] [µM] | IC50 (IGROV-1 [9]) [µM] | IC50 (R2 [13]) [µM] | further results |
| --- | --- | --- | --- | --- | --- | --- | --- | --- | --- | --- |
| Active | > 1 | Nc1nc2[nH]c(CCc3ccc(C(=O)N[C@@H](CCC(=O)O)C(=O)O)s3)cc2c(=O)[nH]1 |  | > 1 | 0.135 | > 1 | > 1 | > 1 | > 1 | inhibition [7]: inactive; inhibition [10]: inactive; IC50 [11]: > 1 µM; IC50 (KB [12]): 0.00322 µM; IC50 [14]: 0.0389 µM; IC50 [15]: 0.00658 µM; IC50 (IGROV-1 [16]): 0.123 µM |
|  | > 1 | Nc1nc2[nH]c(Cc3ccc(C(=O)N[C@@H](CCC(=O)O)C(=O)O)s3)cc2c(=O)[nH]1 |  | > 1 | 0.291 | > 1 | > 1 | > 1 | > 1 | IC50 (KB [12]): 0.0419 µM; IC50 [14]: 0.122 µM; IC50 (IGROV-1 [16]): > 1 µM |
| Active |  | Cc1nc(=O)c2cc(CN(C)c3ccc(C(=O)N[C@@H](CCC(=O)O)C(=O)O)s3)ccc2[nH]1 [RALTITREXED] |  |  |  |  |  |  |  |  |
| Active |  | Nc1nc2[nH]cc(CCc3ccc(C(=O)N[C@@H](CCC(=O)O)C(=O)O)cc3)c2c(=O)[nH]1 [PEMETREXED] | 17 |  |  |  |  |  |  | inhibition (R2 [2]): Active; Activity (R2 [23]): inactive; Activity (R2 [24]): inactive; Activity (R2 [25]): Active; Activity (R2 [26]): Active |
